Experimental data pooled from the literature.
Lines come from different studies, so protocols differ.
Target: BDNF/NT-3 growth factors receptor (NTRK2, Homo sapiens, UniProt Q16620)
Tested at: 1 µM

`C[C@@H]1CCN(c2nccc(-c3cnn4ncccc34)n2)C1` has a remaining binding of 72% (binding).
`CCN1CCN(Cc2ccc(C(=O)Nc3ccc(C)c(Oc4ccc5c(c4)CC(=O)N5)c3)cc2C(F)(F)F)CC1` gave a remaining binding of 81% (binding, competition with immobilised ligand).
`CN(CCCC(F)(F)F)c1nccc(-c2cnn3ncccc23)n1` gave a remaining binding of 100% (binding).
For `O=C(Nc1c[nH]nc1C(=O)NC1CCNCC1)c1cc(F)cc(F)c1`, the remaining binding was 71% (binding, competition with immobilised ligand).
For `COc1cnc(Nc2cccc(S(N)(=O)=O)c2)nc1N1CCN(c2ccccc2)CC1`, the remaining binding was 75% (binding, competition with immobilised ligand).
With `CC1=C(C#N)C(c2ccc3c(c2)c(NC(=O)c2ccccc2C)nn3C)C(C#N)=C(C)N1` the remaining binding was 72% (cell-free assay, competition with immobilised ligand).
For `COc1ccnn2ncc(-c3ccnc(N(C)C)n3)c12`, the remaining binding was 87% (binding).
For `O=C(NC[C@@H]1[C@H]2CN(C(=O)OCc3cc(C(F)(F)F)cc(C(F)(F)F)c3)C[C@@H]12)c1ccc2[nH]nnc2c1`, the remaining binding was 99% (cell-free assay, competition with immobilised ligand).
For `C=CC(=O)N1CCC(C(=O)NCC(=O)N2CCN(c3nc(-c4cnc(N)nc4C(F)F)nc(N4CCOCC4)n3)CC2)CC1`, the remaining binding was 89% (binding, competition with immobilised ligand).
For `CCOCCn1cc(C(=O)Nc2ccc(-n3nc(-c4cccnc4)cc3C(F)(F)F)cn2)ccc1=O`, the remaining binding was 100% (cell-free assay, competition with immobilised ligand).
The remaining binding of `Nc1ncc2c(n1)-c1c([nH]c3ccc(C#CC4CC4)cc13)CCCC2` is reported as 77% (binding, competition with immobilised ligand).
`CSc1cccnc1N1CCN(Cc2nc3ccccc3[nH]2)CC1` has a remaining binding of 100% (cell-free assay, competition with immobilised ligand).
For `Cc1cnc(Nc2ccc(C(=O)N3CCC(N4CCCC4)CC3)cc2)nc1-c1cc2ccccc2s1`, the remaining binding was 4.1% (binding, competition with immobilised ligand).
The remaining binding of `O=C(NCc1ncc(C(F)(F)F)cc1Cl)c1ccc2c(c1)C1(CCS(=O)(=O)CC1)[C@@H](C1CC1)N2S(=O)(=O)c1ccc(F)cc1` is reported as 71% (cell-free assay, competition with immobilised ligand).
For `COc1cnc(Nc2cccc(S(N)(=O)=O)c2)nc1N1CCN(c2ccccc2)C(=O)C1`, the remaining binding was 100% (binding, competition with immobilised ligand).
For `N[C@H]1CCN(c2nccc(-c3cnn4ncccc34)n2)C1`, the remaining binding was 100% (binding).
`O=C(c1ccc(Nc2ncc(Cl)c(-c3ccc(Cl)s3)n2)cc1)N1CCC(N2CCCC2)CC1` has a remaining binding of 5.3% (binding, competition with immobilised ligand).
The remaining binding of `CC1CCCN1c1nccc(-c2cnn3ncccc23)n1` (stereo not drawn) is reported as 100% (binding).
The remaining binding of `CN([C@@H]1CCc2c(CC(=O)O)c3cc(S(C)(=O)=O)ccc3n2C1)S(=O)(=O)c1ccc(F)cc1` is reported as 100% (cell-free assay, competition with immobilised ligand).
`O=C(c1ccc(Nc2nccc(-c3cc4ccccc4s3)n2)cc1)N1CCC(N2CCCC2)CC1` gave a remaining binding of 59% (binding, competition with immobilised ligand).
With `F[C@@H]1CCN(c2nccc(-c3cnn4ncccc34)n2)C1` the remaining binding was 100% (binding).
